Test results published in ChEMBL document CHEMBL1123757, “Selective thromboxane synthetase inhibitors and antihypertensive agents. New derivatives of 4-hydrazino-5H-pyridazino[4,5-b]indole, 4-hydrazinopyridazino[4,5-a]indole, and related compounds” (J Med Chem, 1987).

Experiments:
[1] = species: Homo sapiens; assay: In vitro inhibition of platelet aggregation induced by […] (PRP incubated for 5 minutes at 37 degree C) at 10e-5 M;NS means no significance; format: functional
[2] = system: Rattus norvegicus; assay: Antihypertensive activity in spontaneously hypertensive rats (SHR) measured by percentage fall in arterial pressure (AP) at 25 mg/kg administered intraperitoneally at 3 h;No significance; format: functional, organism-based; design: dose 25 mg/kg; conditions: Artery
In short: (§1)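 Unanesthetized Okamoto-strain SHR, male and female, 8 weeks old, 300–350 g, systolic pressure ≥190 mmHg, heart rate 400–650 beats/min; five animals per dose. Given ip at 2.5 mL/kg, dissolved or suspended in normal saline or saline with 0.2% (carboxymethyl)cellulose and 1.0% Tween 80. Tail AP and CR recorded by mechanical transduction at set times; reported as percentage fall from control.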

[3] = system: Rattus norvegicus; assay: Antihypertensive activity in spontaneously hypertensive rats (SHR) measured by percentage fall in arterial pressure (AP) at 25 mg/kg administered intraperitoneally at 5 h;No significance; format: functional, organism-based; design: dose 25 mg/kg; conditions: Artery; in short: as §1
[4] = system: Rattus norvegicus; assay: Antihypertensive activity in spontaneously hypertensive rats (SHR) measured by percentage fall in cardiac rhythm (CR) at 25 mg/kg administered intraperitoneally at 1 h; format: functional, Heart; conditions: route intraperitoneal; in short: as §1
[5] = species: Homo sapiens; assay: In vitro inhibition of platelet aggregation induced by AA (PRP incubated for 60 minutes at 37 degree C) at 10e-5 M;NS means no significance; format: functional
In short: (§2)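 Human venous blood anticoagulated with 3.8% sodium citrate (1:9). PRP from centrifugation at 800 rpm for 10 min at room temperature. Count adjusted with PPP to […]. Compound in saline with 10% ethylene glycol is added to PRP and incubated at 37 °C before the agonist. Agonists: ADP 2×10^-5 M, AA 0.6 mM, PGH2 2.8 μM, adrenaline 0.6 μM. Born absorbance aggregometry; n = 5.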

[6] = species: Homo sapiens; assay: In vitro inhibition of platelet aggregation induced by ADP-II (PRP incubated for 5 minutes at 37 degree C) at 10e-5 M;No significance; format: functional; in short: as §2
[7] = species: Homo sapiens; assay: In vitro inhibition of platelet aggregation induced by ADP-II (PRP incubated for 60 minutes at 37 degree C) at 10e-5 M; format: functional; conditions: 1 h; in short: as §2
[8] = system: Rattus norvegicus; assay: Antihypertensive activity in spontaneously hypertensive rats (SHR) measured by percentage fall in cardiac rhythm (CR) at 25 mg/kg administered intraperitoneally at 24 h;No significance; format: functional, organism-based; design: dose 25 mg/kg; conditions: Heart; in short: as §1
[9] = system: Rattus norvegicus; assay: Antihypertensive activity in spontaneously hypertensive rats (SHR) measured by percentage fall in cardiac rhythm (CR) at 25 mg/kg administered intraperitoneally at 3 h;No significance; format: functional, organism-based; design: dose 25 mg/kg; conditions: Heart
In short: (§3)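 Conscious SHR (Okamoto strain), 8 weeks old, male and female, 300–350 g, systolic BP ≥190 mmHg, CR 400–650 beats/min. Given ip or po at 2.5 mL/kg in normal saline or saline with 0.2% (carboxymethyl)cellulose and 1.0% Tween 80. Tail AP and CR recorded by mechanical transduction at 1, 3, 5 and 24 h, five animals per dose. Effect expressed as % fall versus control.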

[10] = system: Rattus norvegicus; assay: Antihypertensive activity in spontaneously hypertensive rats (SHR) measured by percentage fall in cardiac rhythm (CR) at 25 mg/kg administered intraperitoneally at 5 h;No significance; format: functional, organism-based; design: dose 25 mg/kg; conditions: Heart; in short: as §3
[11] = system: Rattus norvegicus; assay: Antihypertensive activity in spontaneously hypertensive rats (SHR) measured by percentage fall in arterial pressure (AP) at 25 mg/kg administered intraperitoneally at 1 h;No significance; format: functional, organism-based; design: dose 25 mg/kg; conditions: Artery; in short: as §1
[12] = system: Rattus norvegicus; assay: Antihypertensive activity in spontaneously hypertensive rats (SHR) measured by percentage fall in arterial pressure (AP) at 25 mg/kg administered intraperitoneally at 24 h;No significance; format: functional, organism-based; design: dose 25 mg/kg; conditions: Artery; in short: as §1
[13] = system: Rattus norvegicus; assay: Antihypertensive activity in spontaneously hypertensive rats (SHR) measured by percentage fall in arterial pressure (AP) at 25 mg/kg administered perorally at 24 h;No significance; format: functional, organism-based; design: dose 25 mg/kg; conditions: Artery
In short: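 Oral dosing at 2.5 mL/kg to unanesthetized male and female Okamoto-strain SHR (8 weeks old, 300–350 g, systolic pressure ≥190 mmHg, heart rate 400–650 beats/min), five per dose. Vehicle was normal saline or saline with 0.2% (carboxymethyl)cellulose and 1.0% Tween 80. AP measured on the tail by mechanical transduction at set times; expressed as percentage fall from control.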

[14] = system: Rattus norvegicus; assay: Antihypertensive activity in spontaneously hypertensive rats (SHR) measured by percentage fall in arterial pressure (AP) at 1 mg/kg administered intraperitoneally at 1 h;No significance; format: functional, organism-based; design: dose 1 mg/kg; conditions: Artery; in short: as §1
[15] = system: Rattus norvegicus; assay: Antihypertensive activity in spontaneously hypertensive rats (SHR) measured by percentage fall in cardiac rhythm (CR) at 25 mg/kg administered perorally at 24 h;No significance; format: functional, organism-based; design: dose 25 mg/kg; conditions: Heart; in short: as §3
[16] = system: Rattus norvegicus; assay: Percent fall in systolic blood pressure, directly measured on carotid (iv on the jugular vein) of spontaneously after 180 minutes; No significance; format: functional, organism-based; conditions: Artery
In short: (§4)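 Anesthetized (sodium pentobarbital, 70 mg/kg) male and female Okamoto SHR, 8 weeks old, 300–350 g. Given iv into the jugular vein in normal saline. Arterial pressure and cardiac rhythm are recorded directly from the carotid by polygraph at set times after dosing. Each is expressed as percent change from the pre-dose control value.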

[17] = system: Rattus norvegicus; assay: Percent fall in systolic blood pressure, directly measured on carotid (iv on the jugular vein) of spontaneously hypertensive rats at 1 mg/kg after 240 minutes; No significance; format: functional, organism-based; design: dose 1 mg/kg; conditions: Artery; in short: as §4
[18] = system: Rattus norvegicus; assay: Antihypertensive activity in spontaneously hypertensive rats (SHR) measured by percentage fall in arterial pressure (AP) at 1 mg/kg administered intraperitoneally at 5 h;No significance; format: functional, organism-based; design: dose 1 mg/kg; conditions: Artery; in short: as §1

## CCOc1ccc2[nH]c3c(O)nncc3c2c1
[1]
  inhibition: no significance
[2]
  inhibition: No significant values
[3]
  Decrease in CR: No significant values
[4]
  Decrease in CR: 6%
[5]
  inhibition: No significant values
[6]
  inhibition: No significant values
[7]
  inhibition at 10 µM: 100%
[8]
  Decrease in CR: No significant values
[9]
  Decrease in CR: No significant values
[10]
  Decrease in AP: No significant values
[11]
  Decrease in AP: No significant values
[12]
  Decrease in AP: No significant values

## NNc1[nH]ncc2c3cc(O)ccc3nc1-2
[13]
  Decrease in AP: No significant values
[14]
  Decrease in AP: No significant values
[15]
  Decrease in CR: No significant values
[16]
  Decrease in blood pressure: No significant values
[17]
  Decrease in blood pressure: No significant values
[18]
  Decrease in AP: No significant values
